Experimental findings from ChEMBL document CHEMBL1914406, “Inhibitory effect of novel 5-O-acyl juglones on mammalian DNA polymerase activity, cancer cell growth and inflammatory response” (Bioorg Med Chem, 2011) are described below.

One data set deals with DNA polymerase eta (Homo sapiens, UniProt Q9Y253). The experiment in a line: Inhibition of C-terminal His6-tagged human DNA polymerase eta (amino acids 1 to 511) using poly(dA)/oligo(dT)18 (A/T = 2/1) and dTTP as the DNA template-primer and nucleotide substrate after 60 mins. Summed up:
(§1)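 Compound in DMSO, sonicated 30 s. Premixed 0 °C, 10 min with enzyme (0.05 units) in 50 mM Tris-HCl pH 7.5, 1 mM DTT, 50% glycerol, 0.1 mM EDTA, then added to standard reaction mixture. Template-primers: poly(dA)/oligo(dT)18 (2/1) for pols, oligo(dT)18 for TdT, poly(rA)/oligo(dT)18 for HIV-1 RT, with [3H]dTTP. 60 min at 37 °C (Taq 74 °C). Activity relative to no-inhibitor control; mean ± SE of three experiments.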

The target in another data set is DNA polymerase iota (Mus musculus, UniProt Q6R3M4). The experiment in a line: Inhibition of C-terminal His6-tagged mouse DNA polymerase iota using poly(dA)/oligo(dT)18 (A/T = 2/1) and dTTP as the DNA template-primer and nucleotide substrate after 60 mins. In outline: as §1
Data set [1] can be described thus: Inhibition of Escherichia coli DNA polymerase 1 Klenow fragment using poly(dA)/oligo(dT)18 (A/T = 2/1) and dTTP as the DNA template-primer and nucleotide substrate after 60 mins. In outline: as §1
The target of data set [2] is Human immunodeficiency virus type 1 reverse transcriptase (Human immunodeficiency virus 1, UniProt Q72547). Put plainly: Inhibition of HIV-1 reverse transcriptase using poly(rA)/oligo(dT)18(A/T = 2/1) and dTTP as the DNA template-primer and nucleotide substrate after 60 mins. In outline:
as §1

Data set [3] addresses Inosine-5'-monophosphate dehydrogenase 2 (Mus musculus, UniProt P24547). The experiment in a line: Inhibition of mouse IMP dehydrogenase type 2. In outline: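 Calf primase of pol α and mouse IMP dehydrogenase type II measured by standard assays per manufacturer's specifications. Activity relative to no-compound control (100%).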
For a further data set, the target named is Polynucleotide kinase (Enterobacteria phage T4, UniProt P06855). Put plainly: Inhibition of T4 polynucleotide kinase using 5'-hydroxyl termini of DNA and [gamma-32ATP] after 30 mins by liquid scintillation counting. More on the design: species or system Tequatrovirus T4.
Data set [4] is described as follows: Cytotoxicity against mouse RAW264.7 cells. In kind it is cell-based. To be noted: read-out: LD50 (the source's name).
The nature of data set [5]: Inhibition of rice DNA polymerase lambda using poly(dA)/oligo(dT)18 (A/T = 2/1) and dTTP as the DNA template-primer and nucleotide substrate after 60 mins. More on the design: species or system Oryza sativa. Summed up: as §1
Data set [6] has as its target T1, DNA polymerase kappa (Homo sapiens) (UniProt Q9UBT6).
T1 sequence (whole entry): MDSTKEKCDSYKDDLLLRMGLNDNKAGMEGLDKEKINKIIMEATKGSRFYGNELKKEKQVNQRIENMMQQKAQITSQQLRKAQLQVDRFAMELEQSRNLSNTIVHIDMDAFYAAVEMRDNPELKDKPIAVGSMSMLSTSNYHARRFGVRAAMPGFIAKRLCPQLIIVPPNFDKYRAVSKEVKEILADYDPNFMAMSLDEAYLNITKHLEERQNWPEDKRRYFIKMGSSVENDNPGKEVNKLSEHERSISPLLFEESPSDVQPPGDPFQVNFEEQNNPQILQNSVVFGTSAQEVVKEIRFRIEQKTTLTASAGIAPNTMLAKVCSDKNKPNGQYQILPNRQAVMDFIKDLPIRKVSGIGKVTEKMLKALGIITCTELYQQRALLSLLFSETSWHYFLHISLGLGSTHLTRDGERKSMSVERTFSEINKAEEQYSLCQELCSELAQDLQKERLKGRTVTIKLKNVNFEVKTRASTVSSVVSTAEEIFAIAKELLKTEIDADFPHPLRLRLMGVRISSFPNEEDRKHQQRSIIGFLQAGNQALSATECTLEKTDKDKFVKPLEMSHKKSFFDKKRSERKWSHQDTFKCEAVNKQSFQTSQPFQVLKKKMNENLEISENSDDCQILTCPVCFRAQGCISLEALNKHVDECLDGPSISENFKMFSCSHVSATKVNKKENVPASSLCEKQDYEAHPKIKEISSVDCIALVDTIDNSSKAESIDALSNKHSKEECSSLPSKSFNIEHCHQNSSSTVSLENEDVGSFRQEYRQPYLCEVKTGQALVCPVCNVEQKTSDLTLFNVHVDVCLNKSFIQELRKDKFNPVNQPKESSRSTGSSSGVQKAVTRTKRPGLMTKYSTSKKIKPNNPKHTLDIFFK
The experiment in a line: Inhibition of C-terminal His6-tagged human DNA polymerase kappa (amino acids 1 to 560) using poly(dA)/oligo(dT)18 (A/T = 2/1) and dTTP as the DNA template-primer and nucleotide substrate at 10 uM after 60 mins.

For the next data set, the species on record is Bos taurus. The experiment in a line: Inhibition of calf DNA polymerase alpha using bovine deoxyribonuclease 1-treated DNA and dNTP as the DNA template-primer and nucleotide substrate at 10 uM after 60 mins.
The species entered for a further data set is Homo sapiens. The experiment in a line: Inhibition of histidine-tagged human DNA polymerase gamma using bovine deoxyribonuclease 1-treated DNA and dNTP as the DNA template-primer and nucleotide substrate at 10 uM after 60 mins.
The target in data set [7] is T1, DNA polymerase kappa (Homo sapiens). Put plainly: Inhibition of C-terminal His6-tagged human DNA polymerase kappa (amino acids 1 to 560) using bovine deoxyribonuclease 1-treated DNA and dNTP as the DNA template-primer and nucleotide substrate at 10 uM after 60 mins.
For data set [8], the target named is T2, DNA polymerase lambda (Homo sapiens) (UniProt Q9UGP5).
T2 sequence (whole entry): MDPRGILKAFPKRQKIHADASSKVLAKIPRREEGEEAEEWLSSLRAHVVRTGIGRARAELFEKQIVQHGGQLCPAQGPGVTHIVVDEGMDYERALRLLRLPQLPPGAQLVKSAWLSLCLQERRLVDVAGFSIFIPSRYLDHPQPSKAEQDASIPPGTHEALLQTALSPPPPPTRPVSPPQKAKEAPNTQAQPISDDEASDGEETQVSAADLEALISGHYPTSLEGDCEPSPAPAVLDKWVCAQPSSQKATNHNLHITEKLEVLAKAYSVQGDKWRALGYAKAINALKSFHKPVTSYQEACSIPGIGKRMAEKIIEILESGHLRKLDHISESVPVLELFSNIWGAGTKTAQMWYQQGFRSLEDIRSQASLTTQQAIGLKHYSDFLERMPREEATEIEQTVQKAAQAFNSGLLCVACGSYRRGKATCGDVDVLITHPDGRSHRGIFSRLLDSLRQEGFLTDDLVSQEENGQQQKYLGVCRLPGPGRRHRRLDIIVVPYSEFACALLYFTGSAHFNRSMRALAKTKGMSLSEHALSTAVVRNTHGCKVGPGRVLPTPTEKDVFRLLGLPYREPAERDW
The experiment in a line: Inhibition of recombinant His-tagged human DNA polymerase lambda using bovine deoxyribonuclease 1-treated DNA and dNTP as the DNA template-primer and nucleotide substrate at 10 uM after 60 mins.

Data set [9] is described as follows: Inhibition of histidine-tagged human DNA polymerase gamma using poly(dA)/oligo(dT)18 (A/T = 2/1) and dTTP as the DNA template-primer and nucleotide substrate after 60 mins. Summed up:
as §1

Data set [10] can be described thus: Inhibition of human DNA polymerase epsilon using poly(dA)/oligo(dT)18 (A/T = 2/1) and dTTP as the DNA template-primer and nucleotide substrate after 60 mins. In outline: as §1

Each structure is given as a SMILES string. Activity calls are given as the source filed them. The rule behind the calls is not given here.

Polynucleotide kinase, sequence (P06855 whole entry): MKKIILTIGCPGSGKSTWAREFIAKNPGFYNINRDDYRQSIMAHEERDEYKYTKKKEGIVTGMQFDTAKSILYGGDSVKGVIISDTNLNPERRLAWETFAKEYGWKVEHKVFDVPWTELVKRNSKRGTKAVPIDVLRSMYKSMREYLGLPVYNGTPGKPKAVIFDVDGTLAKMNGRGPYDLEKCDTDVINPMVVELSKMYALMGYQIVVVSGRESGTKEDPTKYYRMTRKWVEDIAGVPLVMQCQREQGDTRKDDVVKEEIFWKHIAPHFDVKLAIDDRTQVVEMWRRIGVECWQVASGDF
Inosine-5'-monophosphate dehydrogenase 2, sequence (P24547 whole entry): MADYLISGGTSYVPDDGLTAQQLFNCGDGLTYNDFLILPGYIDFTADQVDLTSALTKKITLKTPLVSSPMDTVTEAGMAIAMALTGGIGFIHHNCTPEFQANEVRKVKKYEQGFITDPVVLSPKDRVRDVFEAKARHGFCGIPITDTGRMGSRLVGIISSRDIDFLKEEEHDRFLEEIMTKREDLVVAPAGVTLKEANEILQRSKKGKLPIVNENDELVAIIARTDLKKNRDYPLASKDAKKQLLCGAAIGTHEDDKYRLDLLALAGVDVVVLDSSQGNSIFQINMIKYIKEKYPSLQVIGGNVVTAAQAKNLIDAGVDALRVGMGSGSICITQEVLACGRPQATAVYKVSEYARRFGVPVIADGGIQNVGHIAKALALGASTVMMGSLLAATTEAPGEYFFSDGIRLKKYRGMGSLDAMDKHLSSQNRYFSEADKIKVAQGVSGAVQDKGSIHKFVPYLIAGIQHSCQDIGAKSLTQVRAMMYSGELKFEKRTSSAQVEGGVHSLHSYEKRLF
DNA polymerase iota, sequence (Q6R3M4 whole entry, the tested form may be a part): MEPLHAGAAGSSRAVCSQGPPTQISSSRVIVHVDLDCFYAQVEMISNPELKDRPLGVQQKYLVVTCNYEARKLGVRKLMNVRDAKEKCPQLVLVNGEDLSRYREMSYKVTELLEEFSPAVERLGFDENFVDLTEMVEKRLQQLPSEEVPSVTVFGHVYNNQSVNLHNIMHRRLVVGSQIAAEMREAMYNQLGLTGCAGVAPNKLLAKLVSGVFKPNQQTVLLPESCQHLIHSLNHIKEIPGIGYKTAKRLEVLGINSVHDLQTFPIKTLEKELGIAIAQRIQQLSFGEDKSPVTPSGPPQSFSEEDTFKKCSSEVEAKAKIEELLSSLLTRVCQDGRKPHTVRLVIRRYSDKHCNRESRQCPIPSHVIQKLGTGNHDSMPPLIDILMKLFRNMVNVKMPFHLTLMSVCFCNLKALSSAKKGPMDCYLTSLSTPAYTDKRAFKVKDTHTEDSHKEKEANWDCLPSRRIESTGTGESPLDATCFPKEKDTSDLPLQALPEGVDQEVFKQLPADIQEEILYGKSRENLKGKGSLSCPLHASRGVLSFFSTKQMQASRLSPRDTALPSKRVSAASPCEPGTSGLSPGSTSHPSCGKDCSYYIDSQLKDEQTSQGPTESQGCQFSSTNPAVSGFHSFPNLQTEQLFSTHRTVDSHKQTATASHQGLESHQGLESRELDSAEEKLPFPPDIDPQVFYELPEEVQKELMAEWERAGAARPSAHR
DNA polymerase eta, sequence (Q9Y253 whole entry, the tested form may be a part): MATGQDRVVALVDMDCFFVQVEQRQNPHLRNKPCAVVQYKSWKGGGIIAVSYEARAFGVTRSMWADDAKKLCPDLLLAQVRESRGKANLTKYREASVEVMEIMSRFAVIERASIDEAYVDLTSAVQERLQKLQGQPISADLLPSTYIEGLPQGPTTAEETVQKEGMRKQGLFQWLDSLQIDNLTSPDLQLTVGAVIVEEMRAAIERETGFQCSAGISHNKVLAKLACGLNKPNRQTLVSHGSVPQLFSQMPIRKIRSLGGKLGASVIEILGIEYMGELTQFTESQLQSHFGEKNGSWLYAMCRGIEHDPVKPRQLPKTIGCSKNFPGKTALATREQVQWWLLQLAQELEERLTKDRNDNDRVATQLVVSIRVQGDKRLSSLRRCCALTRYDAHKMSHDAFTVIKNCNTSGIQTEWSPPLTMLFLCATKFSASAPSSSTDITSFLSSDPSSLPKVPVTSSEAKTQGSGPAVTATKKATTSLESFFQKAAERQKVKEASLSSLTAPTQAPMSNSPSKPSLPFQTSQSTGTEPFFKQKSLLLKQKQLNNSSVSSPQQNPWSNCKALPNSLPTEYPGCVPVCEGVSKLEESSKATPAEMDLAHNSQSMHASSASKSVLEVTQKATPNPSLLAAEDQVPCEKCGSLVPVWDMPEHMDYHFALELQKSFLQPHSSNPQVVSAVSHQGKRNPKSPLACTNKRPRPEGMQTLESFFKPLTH

As for `CCCCCCCCCCCC(=O)Oc1cccc2c1C(=O)C=CC2=O`, the 50% inhibitory concentration (IC50) against DNA polymerase eta is 6.9 µM; against DNA polymerase iota it was 7.1 µM; in [1] it was more than 100 µM; in data set [2] it was more than 100 µM; in [3], more than 100 µM; on Polynucleotide kinase, more than 100 µM. In addition, the IC50 is more than 100 µM in data set [5], 6.5 µM in data set [9] and 6.6 µM in data set [10]. For the same compound, the CC50 in data set [4] was more than 10 µM. Moreover, the inhibition result (in data set [6]; in the data set listed under Bos taurus; in the data set filed under Homo sapiens; in data set [7]; in data set [8]) was “Active” in each case.
As to `CCCCCCCC/C=C\CCCCCCCC(=O)Oc1cccc2c1C(=O)C=CC2=O`, the IC50 against DNA polymerase eta is 8.4 µM; at DNA polymerase iota it was 8.7 µM; in data set [1], more than 100 µM; in [2], more than 100 µM; in data set [3], more than 100 µM; at Polynucleotide kinase, more than 100 µM. Also, the IC50 in data set [5] was more than 200 µM; in data set [9], 0.72 µM; in [10] it was 0.7 µM. In [4], the CC50 is more than 10 µM. The inhibition result (in data set [6]; in the data set listed under Bos taurus; in the data set filed under Homo sapiens; in [7]; in [8]) was “Active” in each case.
